Here are results for 4 compounds from ChEMBL document CHEMBL1125911, “Synthesis and biological activity of new HMG-CoA reductase inhibitors. 3. Lactones of 6-phenoxy-3,5-dihydroxyhexanoic acids” (J Med Chem, 1991).

In test [1] the test system is Canis familiaris. Nature of the test: Tested in vivo for hypocholesterolemic activity by measuring its ability to decrease serum LDL-cholesterol, after oral administration of 5 mg/kg per day for 14 days in male Beagle dogs. In kind it is functional, Canis lupus familiaris. The method in brief:
(§1)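 Male beagle dogs (n = 4) given neat compound in gelatine capsules daily at 3:00 p.m.; controls received empty capsules. After an overnight fast, venous blood was drawn at 8:00 a.m. Serum lipoproteins were separated by ultracentrifugation (densities 1.006/1.063/1.21). LDL-cholesterol reported as % change versus control.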

Test [2] has as its system Canis familiaris. Nature of the test: Tested in vivo for hypocholesterolemic activity by measuring its ability to decrease serum LDL-cholesterol, after oral administration of 30 mg/kg per day for 14 days in male Beagle dogs. In kind it is functional, Canis lupus familiaris. The method in brief:
as §1

The species named for test [3] is Sus scrofa. Kind of test: In vitro inhibition of Cu2+ catalyzed LDL oxidation at 10e-5 M conc. Format: functional. The method in brief: (§2)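 Porcine plasma LDL isolated by sequential ultracentrifugation (density 1.019-1.063 g/mL), dialysed against PBS pH 7.4, then diluted to 0.1 mg/mL protein. Preincubated 1 h at 37 °C under N2 with compound in ethanol. Oxidised with 5 μM Cu2+ for 2 h at 37 °C in air. Fluorescence read at ex 365/em 430 nm.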

For test [4], the species on record is Sus scrofa. Nature of the test: Compound was tested for inhibition of Cu2+ catalyzed LDL oxidation and the potency relative to terbufucine was determined. In kind it is functional. Summed up: as §2
The species entered for test [5] is Rattus norvegicus. Nature of the test: In vitro inhibition of microsomal lipid peroxidation. Format: functional. Summed up: (§3)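 Rat liver microsomes in 50 mM Tris-HCl pH 7.4 with 100 mM KCl and 6.0 mM MgCl2, final protein 0.4 mg/mL. Peroxidation was started with ADP (2 mM)/FeCl3 (10 μM) plus an NADPH-regenerating system. Incubation 30 min at 37 °C with shaking. Thiobarbituric acid reactive substances were read at 535 nm.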

Test [6] concerns Canis familiaris. Nature of the test: Tested in vivo for hypocholesterolemic activity by measuring its ability to decrease serum LDL-cholesterol, after oral administration of 10 mg/kg per day for 14 days in male Beagle dogs. In kind it is functional, Canis lupus familiaris. The method in brief: as §1
Test [7] has as its system Canis familiaris. Nature of the test: Tested in vivo for hypocholesterolemic activity by measuring its ability to decrease serum LDL-cholesterol, after oral administration of 25 mg/kg per day for 14 days in male Beagle dogs. In kind it is functional, Canis lupus familiaris. The method in brief:
as §1

The target of test [8] is T1, 3-hydroxy-3-methylglutaryl-coenzyme A reductase (Rattus norvegicus, UniProt P51639).
T1 sequence (P51639 whole entry): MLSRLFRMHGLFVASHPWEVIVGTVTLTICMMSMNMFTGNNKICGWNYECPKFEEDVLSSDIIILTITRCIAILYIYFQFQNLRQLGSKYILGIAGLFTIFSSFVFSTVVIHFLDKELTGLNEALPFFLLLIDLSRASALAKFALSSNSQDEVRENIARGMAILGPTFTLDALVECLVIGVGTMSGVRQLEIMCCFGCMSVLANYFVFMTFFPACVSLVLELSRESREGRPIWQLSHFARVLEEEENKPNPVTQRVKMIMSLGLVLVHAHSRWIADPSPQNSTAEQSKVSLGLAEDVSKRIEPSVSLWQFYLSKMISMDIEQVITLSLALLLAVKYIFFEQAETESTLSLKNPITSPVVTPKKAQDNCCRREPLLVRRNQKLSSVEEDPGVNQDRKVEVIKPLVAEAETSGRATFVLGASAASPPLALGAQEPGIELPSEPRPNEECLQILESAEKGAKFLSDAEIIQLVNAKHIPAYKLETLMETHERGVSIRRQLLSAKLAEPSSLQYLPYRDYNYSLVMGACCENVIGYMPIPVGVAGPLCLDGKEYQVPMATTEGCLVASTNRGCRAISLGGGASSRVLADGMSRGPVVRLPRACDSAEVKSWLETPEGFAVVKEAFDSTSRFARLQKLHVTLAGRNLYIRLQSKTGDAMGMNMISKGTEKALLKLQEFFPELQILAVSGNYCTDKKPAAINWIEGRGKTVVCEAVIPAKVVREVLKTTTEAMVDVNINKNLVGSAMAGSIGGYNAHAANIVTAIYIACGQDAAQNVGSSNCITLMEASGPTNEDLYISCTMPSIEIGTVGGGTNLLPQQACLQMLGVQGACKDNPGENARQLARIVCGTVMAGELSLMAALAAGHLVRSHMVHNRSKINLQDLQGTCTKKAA
Kind of test: In vitro inhibition of HMG-CoA reductase in solubilized rat liver.

Test [9] deals with T2, 3-hydroxy-3-methylglutaryl-coenzyme A reductase (Rattus norvegicus) (UniProt P51639).
T2 sequence (whole entry): T1 sequence (P51639 whole entry)
Kind of test: (§4) Inhibition of HMG-CoA reductase compared to mevinolin. The method in brief: (§5)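 Solubilized, partially purified rat liver HMG-CoA reductase. IC50 from four or five inhibitor concentrations. Relative potency compared IC50 with mevinolin (set to 100), corrected for molecular weight.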

Test [10] deals with T3, 3-hydroxy-3-methylglutaryl-coenzyme A reductase (Homo sapiens, UniProt P04035).
T3 sequence (P04035 whole entry): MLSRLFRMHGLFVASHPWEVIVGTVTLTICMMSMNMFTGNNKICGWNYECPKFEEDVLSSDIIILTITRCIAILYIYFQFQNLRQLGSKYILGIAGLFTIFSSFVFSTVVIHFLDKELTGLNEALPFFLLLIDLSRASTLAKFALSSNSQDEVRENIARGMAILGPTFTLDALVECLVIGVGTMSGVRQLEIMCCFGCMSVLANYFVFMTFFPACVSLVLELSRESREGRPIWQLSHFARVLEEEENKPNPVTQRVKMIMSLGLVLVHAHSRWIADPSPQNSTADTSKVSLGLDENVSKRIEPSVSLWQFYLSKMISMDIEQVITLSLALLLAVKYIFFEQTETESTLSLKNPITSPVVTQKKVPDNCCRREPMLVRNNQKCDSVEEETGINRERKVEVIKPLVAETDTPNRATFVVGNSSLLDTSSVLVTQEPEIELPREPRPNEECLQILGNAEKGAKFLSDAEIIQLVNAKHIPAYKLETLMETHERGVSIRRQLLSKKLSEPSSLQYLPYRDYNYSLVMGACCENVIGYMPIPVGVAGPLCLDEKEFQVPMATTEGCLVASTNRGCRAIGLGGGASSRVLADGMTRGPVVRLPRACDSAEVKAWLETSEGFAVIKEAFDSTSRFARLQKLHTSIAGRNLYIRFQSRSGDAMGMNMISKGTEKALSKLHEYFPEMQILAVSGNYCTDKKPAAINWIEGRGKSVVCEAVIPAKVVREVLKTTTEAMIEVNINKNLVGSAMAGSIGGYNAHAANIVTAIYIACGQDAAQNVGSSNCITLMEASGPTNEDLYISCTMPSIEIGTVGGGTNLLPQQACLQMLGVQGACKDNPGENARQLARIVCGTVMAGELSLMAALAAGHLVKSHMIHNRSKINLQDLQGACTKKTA
Nature of the test: Inhibition of the incorporation of sodium [14C]acetate into cholesterol in HEP G2 cells. In kind it is functional, cell-based, HepG2.

Test [11] deals with T4, 3-hydroxy-3-methylglutaryl-coenzyme A reductase (Homo sapiens) (UniProt P04035).
T4 sequence (whole entry): T3 sequence (P04035 whole entry)
Described as §4. Format: functional. Summed up: as §5

For test [12], the system named is Oryctolagus cuniculus. Kind of test: Tested in vivo for hypocholesterolemic activity by measuring its ability to decrease serum total cholesterol, after oral administration of 10 mg/kg body wt. per day in normolipidemic NZW rabbits. In kind it is functional. Summed up: (§6)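 NZW rabbits (n = 5 or 6) dosed orally daily for 10 days. Serum total cholesterol reported as % change versus control. For 20 mg/kg, that dose was given on days 11-20 after 10 mg/kg, with the value read on day 20. Error given as SEM.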

Test [13] deals with Oryctolagus cuniculus. Nature of the test: Tested in vivo for hypocholesterolemic activity by measuring its ability to decrease serum total cholesterol, after oral administration of 20 mg/kg body wt. per day in normolipidemic NZW rabbits. In kind it is functional. The method in brief: as §6
The subject of test [14] is Oryctolagus cuniculus. Kind of test: Tested in vivo for hypocholesterolemic activity by measuring its ability to decrease serum total cholesterol, after oral administration of 75 mg/kg body wt. per day in normolipidemic NZW rabbits; Very potent. Format: functional, organism-based. Details: dose 75 mg/kg, route oral.
The test system of test [15] is Rattus norvegicus. Nature of the test: Compound was tested for effect on body weight after oral administration of 100 mg/kg in male rats. Format: functional. The method in brief:
(§7)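 Male HOE:WISKf (SPF 71) rats, initial body weight over 180 g, n = 10 per group, dosed once daily in the morning by gavage in polyethylene glycol 400 for 7 days; controls received vehicle. Fasted after last dose, bled retroorbitally 24 h later under mild ether. Liver and body weight recorded. Pooled group serum was ultracentrifuged into VLDL (<1.006), LDL (1.006-1.04) and HDL (1.04-1.21). Values are % change versus control.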

In test [16] the test system is Rattus norvegicus. Kind of test: Compound was tested for effect on body weight after oral administration of 30 mg/kg in male rats. In kind it is functional. Summed up: as §7
Test [17] concerns Rattus norvegicus. Kind of test: Compound was tested for effect on liver weight after oral administration of 100 mg/kg in male rats. In kind it is functional. Summed up:
as §7

Test [18] deals with Rattus norvegicus. Nature of the test: Compound was tested for effect on liver weight after oral administration of 30 mg/kg in male rats. Format: functional. Summed up:
as §7

Test [19] relates to Rattus norvegicus. Nature of the test: Compound was tested for effect on serum HDL after oral administration of 100 mg/kg in male rats. Format: functional. Summed up:
as §7

Test [20] deals with Rattus norvegicus. Nature of the test: Compound was tested for effect on serum HDL after oral administration of 30 mg/kg in male rats. Format: functional. Summed up:
as §7

For test [21], the system named is Rattus norvegicus. Nature of the test: Compound was tested for effect on serum LDL after oral administration of 100 mg/kg in male rats. Format: functional. Summed up:
as §7

For test [22], the system named is Rattus norvegicus. Kind of test: Compound was tested for effect on serum LDL after oral administration of 30 mg/kg in male rats. In kind it is functional. The method in brief:
as §7

The test system of test [23] is Rattus norvegicus. Nature of the test: Compound was tested for effect on serum VLDL after oral administration of 100 mg/kg in male rats. In kind it is functional. The method in brief: as §7
Test [24] deals with Rattus norvegicus. Kind of test: Compound was tested for effect on serum VLDL after oral administration of 30 mg/kg in male rats. In kind it is functional. The method in brief:
as §7

For test [25], the species on record is Rattus norvegicus. Nature of the test: Compound was tested for inhibition of microsomal lipid peroxidation and the potency relative to terbufucine was determined. Format: functional. Summed up: as §3
Test [26] deals with T1, 3-hydroxy-3-methylglutaryl-coenzyme A reductase. Nature of the test: In vitro inhibition of solubilized HMG-CoA reductase in rat liver.
In test [27] the test system is Oryctolagus cuniculus. Nature of the test: Tested in vivo for hypocholesterolemic activity by measuring its ability to decrease serum total cholesterol, after oral administration of 75 mg/kg body wt. per day in normolipidemic NZW rabbits; More potent than compound 73. Details: dose 75 mg/kg, route oral. Format: functional, organism-based.

In the case of `CC(C)c1cc(Sc2ccc(F)cc2)cc(-c2ccc(F)cc2)c1OCC1C[C@@H](O)CC(=O)O1` (some centres not stated), the values for the Change in test [1] and in test [2] were -9% and -21%, respectively. Further, 10 µM produced 23% inhibition in test [3]. The compound further yielded a Relative potency in test [4] of less than 0.1. This compound also returned an IC50 in [5] of more than 10000 nM.
For `CC(C)c1cc(-c2ccc(F)cc2)c(OCC(O)C[C@@H](O)CC(=O)[O-])c(C(C)C)c1.[Na+]` (some centres not stated), the Change in [6] is recorded as -10%; in [7] it was -21%; in test [12], -32%; in [13], -37%. The IC50 in [8] was 2.7 nM; in test [10], 30 nM; in test [14], “Very potent”. The figures for the Relative potency in test [9] and in test [11] were 300 and 150, respectively.
Consider `CC(C)c1cc(SC(C)(C)Sc2cc(-c3ccc(F)cc3)c(OCC(O)C[C@@H](O)CC(=O)[O-])c(C(C)C)c2)cc(-c2ccc(F)cc2)c1[O-].[Na+].[Na+]` (some centres not stated), for which the half-inhibitory concentration (IC50) in test [8] is 30 nM; in test [10], more than 1700 nM; in test [5], 2700 nM. In addition, the Relative potency in test [9] is 15; in test [11], less than 3; in [25], 4. Besides, the Change in test [15] is recorded as 5%; in [16] it was 5%; in test [17], 1%; in test [18] it was 3%; in [19], -3%; in [20], 13%. For the same compound, the Change in [21] is -16%; in [22], -26%; in [23], 13%; in test [24], 12%.
For the compound `CC(C)c1nc(C(C)(C)C)cc(-c2ccc(F)cc2)c1/C=C/[C@@H](O)C[C@@H](O)CC(=O)[O-].[Na+]`, the figures for the concentration for half-maximal inhibition (IC50) in test [26] and in test [27] were 1 nM and “More potent than compound 73”, respectively.

For orientation: inhibition means the relative decrease from the control value, in per cent. As usually defined, the IC50 is the concentration that inhibits the measured activity by half. Low readings indicate inhibition by little substance, high ones a need for much substance.
